Measurements gathered from unrelated publications.
Each line is one published result; the experiments were not run side by side.
DHFR: Dihydrofolate reductase (DHFR, Homo sapiens, UniProt P00374)
Tmem97: Sigma intracellular receptor 2 (Tmem97, Rattus norvegicus, UniProt Q5U3Y7)

Cc1cccc(C)c1NC(=S)NN=Cc1ccc(N2CCCCC2)cc1 — inhibition (DHFR; enzyme activity; inhibitor; 500 µM): 87.5%
COc1cc(-c2cncc3c2CN(C)Cc2cc(N4CCNCC4)ccc2-3)cc(OC)c1OC — remaining activity (MAPK/MAK/MRK overlapping kinase (MOK, Homo sapiens, UniProt Q9UQ07); enzyme activity; inhibitor; 1 µM): 103%
COc1cccc(NC(=S)NN=Cc2ccc(N3CCCCC3)cc2)c1 — inhibition (DHFR; enzyme activity; inhibitor; 500 µM): 84.9%
CC(C)OC(=O)CNc1cccc(CN(Cc2ccc(-n3cccn3)cc2)S(=O)(=O)c2cccnc2)n1 — inhibition (Rho-associated protein kinase 1 (ROCK1, Homo sapiens, UniProt Q13464); enzyme activity; inhibitor; 10 µM): ≥ 50%
COc1cc([C@@H]2c3cc4c(cc3[C@@H](O[C@@H]3O[C@@H]5CO[C@@H](C)O[C@H]5[C@H](O)[C@H]3O)[C@H]3COC(=O)[C@H]23)OCO4)cc(OC)c1O — inhibition (DNA topoisomerase 2-alpha (TOP2A, Homo sapiens, UniProt P11388); enzyme activity; inhibitor; 31.5 µM): 0%
O=[N+]([O-])c1ccc(NC(=S)NN=Cc2ccc(N3CCCCC3)cc2)cc1 — inhibition (DHFR; enzyme activity; inhibitor; 500 µM): 90.6%
CNc1ncc2c(/C=C/C(=O)N3CCC(OC)CC3)nn(Cc3cccc(C(F)(F)F)c3)c2n1 — remaining activity (Activin receptor type-2B (ACVR2B, Homo sapiens, UniProt Q13705); enzyme activity; inhibitor; radiometric; 1 µM): 119%
S=C(NN=Cc1ccc(N2CCCCC2)cc1)Nc1c(Cl)cccc1Cl — inhibition (DHFR; enzyme activity; inhibitor; 500 µM): 83.2%
COc1ccc2[nH]c3c(c2c1)[C@H]1C[C@@H]([C@H]3C)N(Cc2ccccc2)C[C@]1(C)O — inhibition (Tmem97; ligand displacement; radioligand; 1 µM): 0%
C=CC(=O)N1CCC(COCC(=O)N2CCN(c3nc(-c4cnc(N)nc4C(F)F)nc(N4CCOC[C@@H]4C)n3)CC2)CC1 — remaining binding (Calcium/calmodulin-dependent protein kinase type II subunit alpha (CAMK2A, Homo sapiens, UniProt Q9UQM7); binding; competition with immobilised ligand; 1 µM): 100%
Cc1cc([C@@H](C)Nc2ccccc2C(=O)O)c2nc(N3CCC(F)(F)CC3)c(C#N)c(=O)n2c1 — remaining binding (Casein kinase I isoform delta (CSNK1D, Homo sapiens, UniProt P48730); binding; competition with immobilised ligand; 10 µM): 100%
C[C@H]1c2nc3ccccc3c(-c3ccccc3)c2[C@H]2C[C@@H]1N(Cc1ccccc1)C[C@]2(C)O — inhibition (Tmem97; ligand displacement; radioligand; 1 µM): 0%
